SMILES strings stand for the structures.

For test [1], the target named is Cyclin-dependent kinase 6 (Homo sapiens) (UniProt Q00534). Description: Inhibition of human recombinant CDK6 at 40 nM in presence of ATP by radiometric assay relative to control.
Test [2] has as its target Cyclin-dependent kinase-like 1 (Homo sapiens) (UniProt Q00532). The experiment in a line: Inhibition of human recombinant CDKL1 at 40 nM related to control ULK1.
The target in test [3] is Dual specificity tyrosine-phosphorylation-regulated kinase 1A (Homo sapiens) (UniProt Q13627). The experiment in a line: Inhibition of human recombinant DYRK1A at 500 nM in presence of ATP by radiometric assay relative to control.
Test [4] deals with Mitogen-activated protein kinase 14 (Homo sapiens) (UniProt Q16539). The experiment in a line: Inhibition of human recombinant p38alpha at 500 nM in presence of ATP by radiometric assay relative to control.
Test [5] addresses T1, cAMP-dependent protein kinase catalytic subunit PRKX (Homo sapiens) (UniProt P51817).
T1 sequence (whole entry): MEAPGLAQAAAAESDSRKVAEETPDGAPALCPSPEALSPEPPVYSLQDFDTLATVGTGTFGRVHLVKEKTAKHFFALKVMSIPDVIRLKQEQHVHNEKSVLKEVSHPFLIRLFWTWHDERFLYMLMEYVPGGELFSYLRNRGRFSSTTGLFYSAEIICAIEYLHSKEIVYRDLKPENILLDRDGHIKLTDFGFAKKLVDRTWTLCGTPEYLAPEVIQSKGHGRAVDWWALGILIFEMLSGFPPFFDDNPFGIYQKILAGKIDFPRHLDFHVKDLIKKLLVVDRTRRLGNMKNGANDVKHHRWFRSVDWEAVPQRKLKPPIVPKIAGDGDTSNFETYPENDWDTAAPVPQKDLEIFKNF
The experiment in a line: Inhibition of human recombinant PRKX at 500 nM related to control ULK1.

Test [6] deals with T2, Tribbles homolog 2 (Homo sapiens) (UniProt Q92519).
T2 sequence (whole entry): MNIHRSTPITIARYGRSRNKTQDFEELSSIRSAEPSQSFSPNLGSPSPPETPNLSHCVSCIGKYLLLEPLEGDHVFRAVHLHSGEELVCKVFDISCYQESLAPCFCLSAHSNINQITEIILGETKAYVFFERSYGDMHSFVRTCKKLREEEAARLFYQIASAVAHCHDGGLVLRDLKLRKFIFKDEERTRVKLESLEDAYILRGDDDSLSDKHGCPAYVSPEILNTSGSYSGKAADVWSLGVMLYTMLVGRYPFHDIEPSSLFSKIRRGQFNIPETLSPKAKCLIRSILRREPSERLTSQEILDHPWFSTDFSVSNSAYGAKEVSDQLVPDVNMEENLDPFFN
Description: Inhibition of human recombinant Trb2 at 500 nM related to control ULK1.

Test [7] addresses Serine/threonine-protein kinase MAK (Homo sapiens) (UniProt P20794). The experiment in a line: Inhibition of human recombinant MAK at 500 nM related to control ULK1.
The target of test [8] is Activated CDC42 kinase 1 (Homo sapiens) (UniProt Q07912). Description: Inhibition of human recombinant ACK at 15 nM in presence of ATP by radiometric assay relative to control. An outline of the steps:
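Panel of 327 recombinant human kinases in radiometric activity assays, each screened in duplicate at a single inhibitor concentration; percent activity remaining relative to vehicle control, percent inhibition taken as 100 minus activity remaining.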

In test [9] the target is Cyclin-dependent kinase 2 (Homo sapiens) (UniProt P24941). The experiment in a line: Inhibition of human recombinant CDK2 at 15 nM in presence of ATP by radiometric assay relative to control.
In test [10] the target is T3, Mitogen-activated protein kinase 13 (Homo sapiens) (UniProt O15264).
T3 sequence (whole entry): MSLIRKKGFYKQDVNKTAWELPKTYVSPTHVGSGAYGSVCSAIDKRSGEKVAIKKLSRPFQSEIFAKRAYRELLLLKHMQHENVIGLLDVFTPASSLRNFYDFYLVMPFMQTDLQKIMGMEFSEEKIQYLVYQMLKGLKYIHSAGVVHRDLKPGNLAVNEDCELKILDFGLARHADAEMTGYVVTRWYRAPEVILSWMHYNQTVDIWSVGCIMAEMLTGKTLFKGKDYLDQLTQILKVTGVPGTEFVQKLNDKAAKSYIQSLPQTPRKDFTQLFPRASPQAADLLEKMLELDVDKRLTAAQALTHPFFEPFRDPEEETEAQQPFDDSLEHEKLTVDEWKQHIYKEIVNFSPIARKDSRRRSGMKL
Description: Inhibition of human recombinant p38delta at 15 nM in presence of ATP by radiometric assay relative to control.

Test [11] addresses T4, SNF-related serine/threonine-protein kinase (Homo sapiens) (UniProt Q9NRH2).
T4 sequence (whole entry): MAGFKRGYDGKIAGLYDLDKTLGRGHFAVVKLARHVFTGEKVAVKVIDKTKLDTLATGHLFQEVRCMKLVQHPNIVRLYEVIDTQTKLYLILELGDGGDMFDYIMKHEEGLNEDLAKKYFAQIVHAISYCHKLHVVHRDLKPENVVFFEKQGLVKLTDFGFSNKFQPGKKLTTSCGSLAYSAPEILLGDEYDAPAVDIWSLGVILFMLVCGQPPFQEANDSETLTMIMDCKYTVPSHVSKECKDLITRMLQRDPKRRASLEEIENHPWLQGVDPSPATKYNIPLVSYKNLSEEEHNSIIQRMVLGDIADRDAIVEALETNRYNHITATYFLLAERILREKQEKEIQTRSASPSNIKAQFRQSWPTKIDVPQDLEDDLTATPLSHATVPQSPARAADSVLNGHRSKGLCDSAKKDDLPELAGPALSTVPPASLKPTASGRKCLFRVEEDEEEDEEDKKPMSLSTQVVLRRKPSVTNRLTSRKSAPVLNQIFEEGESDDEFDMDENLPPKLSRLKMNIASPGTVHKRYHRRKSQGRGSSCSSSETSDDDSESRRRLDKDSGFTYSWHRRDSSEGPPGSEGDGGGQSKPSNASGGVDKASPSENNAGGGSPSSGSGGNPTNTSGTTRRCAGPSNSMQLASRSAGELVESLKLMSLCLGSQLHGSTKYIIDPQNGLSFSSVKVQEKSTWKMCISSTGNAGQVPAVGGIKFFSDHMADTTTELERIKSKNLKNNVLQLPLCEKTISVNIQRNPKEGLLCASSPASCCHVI
Description: Inhibition of human recombinant SNRK at 15 nM in presence of ATP by radiometric assay relative to control.

Test [12] deals with Serine/threonine-protein kinase VRK2 (Homo sapiens) (UniProt Q86Y07). Description: Inhibition of human recombinant VRK2 at 15 nM in presence of ATP by radiometric assay relative to control.
Test [13] deals with Fibroblast growth factor receptor 1 (Homo sapiens) (UniProt P11362). The experiment in a line: Inhibition of human recombinant FGFR1 at 15 nM related to control ULK1.
Chain of Fibroblast growth factor receptor 1 (Homo sapiens) (P11362 22-822 limits assumed): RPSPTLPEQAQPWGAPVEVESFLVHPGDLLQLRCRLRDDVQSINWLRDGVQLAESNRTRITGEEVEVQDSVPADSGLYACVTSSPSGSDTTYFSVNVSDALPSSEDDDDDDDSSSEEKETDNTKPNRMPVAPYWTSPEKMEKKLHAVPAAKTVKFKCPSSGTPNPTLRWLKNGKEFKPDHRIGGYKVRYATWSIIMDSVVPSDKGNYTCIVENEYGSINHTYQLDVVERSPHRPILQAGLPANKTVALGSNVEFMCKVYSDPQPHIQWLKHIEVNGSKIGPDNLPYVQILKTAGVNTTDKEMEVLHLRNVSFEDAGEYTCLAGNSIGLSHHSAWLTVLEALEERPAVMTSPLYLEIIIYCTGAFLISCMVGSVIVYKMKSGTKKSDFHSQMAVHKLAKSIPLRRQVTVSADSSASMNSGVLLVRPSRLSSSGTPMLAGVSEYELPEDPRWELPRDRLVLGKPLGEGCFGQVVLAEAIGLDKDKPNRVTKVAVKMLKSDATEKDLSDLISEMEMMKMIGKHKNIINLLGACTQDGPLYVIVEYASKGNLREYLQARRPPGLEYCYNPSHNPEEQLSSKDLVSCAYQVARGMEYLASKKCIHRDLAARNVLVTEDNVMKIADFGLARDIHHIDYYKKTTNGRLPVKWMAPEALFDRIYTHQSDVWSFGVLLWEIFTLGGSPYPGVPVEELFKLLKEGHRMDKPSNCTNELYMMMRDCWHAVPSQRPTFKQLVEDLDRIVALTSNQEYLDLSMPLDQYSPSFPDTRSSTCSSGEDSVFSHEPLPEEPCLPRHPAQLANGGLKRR

Chain of Mitogen-activated protein kinase 14 (Homo sapiens) (Q16539 whole entry): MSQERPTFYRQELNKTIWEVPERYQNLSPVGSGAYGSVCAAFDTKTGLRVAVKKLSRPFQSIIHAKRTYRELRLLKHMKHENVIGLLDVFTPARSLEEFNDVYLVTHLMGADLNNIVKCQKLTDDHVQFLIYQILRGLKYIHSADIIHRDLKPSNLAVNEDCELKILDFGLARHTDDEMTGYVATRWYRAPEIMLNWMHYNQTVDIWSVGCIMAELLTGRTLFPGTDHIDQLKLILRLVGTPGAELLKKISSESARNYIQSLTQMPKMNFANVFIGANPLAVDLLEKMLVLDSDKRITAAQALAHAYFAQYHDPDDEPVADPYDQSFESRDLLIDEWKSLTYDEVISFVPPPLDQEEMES
Chain of Serine/threonine-protein kinase VRK2 (Homo sapiens) (Q86Y07 whole entry): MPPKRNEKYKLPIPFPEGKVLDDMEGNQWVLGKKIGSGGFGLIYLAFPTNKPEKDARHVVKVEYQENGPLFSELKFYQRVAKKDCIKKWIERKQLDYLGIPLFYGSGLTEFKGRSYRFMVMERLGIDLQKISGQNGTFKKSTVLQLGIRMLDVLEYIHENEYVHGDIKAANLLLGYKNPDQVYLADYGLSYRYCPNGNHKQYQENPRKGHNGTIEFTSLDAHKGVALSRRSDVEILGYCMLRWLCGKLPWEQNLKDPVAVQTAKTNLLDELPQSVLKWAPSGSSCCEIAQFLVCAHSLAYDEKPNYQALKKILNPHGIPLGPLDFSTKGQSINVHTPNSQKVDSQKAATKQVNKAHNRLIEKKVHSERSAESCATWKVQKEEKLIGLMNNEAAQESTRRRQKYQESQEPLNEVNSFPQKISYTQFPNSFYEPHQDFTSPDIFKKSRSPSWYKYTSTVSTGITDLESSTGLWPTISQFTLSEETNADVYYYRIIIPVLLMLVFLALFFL
Chain of Cyclin-dependent kinase 6 (Homo sapiens) (Q00534 whole entry): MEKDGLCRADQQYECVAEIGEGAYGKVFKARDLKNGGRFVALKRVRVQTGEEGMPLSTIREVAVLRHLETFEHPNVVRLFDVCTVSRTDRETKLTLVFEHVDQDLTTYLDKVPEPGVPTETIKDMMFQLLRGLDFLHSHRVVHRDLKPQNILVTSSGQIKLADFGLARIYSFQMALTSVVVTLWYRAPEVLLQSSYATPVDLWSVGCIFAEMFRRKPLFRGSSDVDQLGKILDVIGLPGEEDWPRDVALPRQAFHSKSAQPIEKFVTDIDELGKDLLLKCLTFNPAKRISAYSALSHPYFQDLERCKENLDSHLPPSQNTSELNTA
Chain of Serine/threonine-protein kinase MAK (Homo sapiens) (P20794 whole entry, looked up): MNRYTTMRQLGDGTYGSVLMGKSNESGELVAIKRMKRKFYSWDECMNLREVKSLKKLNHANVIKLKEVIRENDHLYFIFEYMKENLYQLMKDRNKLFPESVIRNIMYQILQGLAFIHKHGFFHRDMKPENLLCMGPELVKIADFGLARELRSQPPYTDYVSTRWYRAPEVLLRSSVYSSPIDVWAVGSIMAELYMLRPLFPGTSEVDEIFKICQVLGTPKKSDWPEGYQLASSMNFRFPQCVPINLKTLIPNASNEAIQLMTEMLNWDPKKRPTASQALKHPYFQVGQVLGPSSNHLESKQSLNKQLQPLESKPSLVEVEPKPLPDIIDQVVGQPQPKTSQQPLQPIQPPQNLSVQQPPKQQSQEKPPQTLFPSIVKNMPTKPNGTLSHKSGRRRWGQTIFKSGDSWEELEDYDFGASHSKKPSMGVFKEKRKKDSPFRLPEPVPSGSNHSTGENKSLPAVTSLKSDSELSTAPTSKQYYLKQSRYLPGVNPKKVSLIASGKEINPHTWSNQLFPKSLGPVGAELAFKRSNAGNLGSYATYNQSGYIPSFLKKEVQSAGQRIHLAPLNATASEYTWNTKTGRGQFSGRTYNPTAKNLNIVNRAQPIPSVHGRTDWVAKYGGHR
Chain of Activated CDC42 kinase 1 (Homo sapiens) (Q07912 whole entry, looked up): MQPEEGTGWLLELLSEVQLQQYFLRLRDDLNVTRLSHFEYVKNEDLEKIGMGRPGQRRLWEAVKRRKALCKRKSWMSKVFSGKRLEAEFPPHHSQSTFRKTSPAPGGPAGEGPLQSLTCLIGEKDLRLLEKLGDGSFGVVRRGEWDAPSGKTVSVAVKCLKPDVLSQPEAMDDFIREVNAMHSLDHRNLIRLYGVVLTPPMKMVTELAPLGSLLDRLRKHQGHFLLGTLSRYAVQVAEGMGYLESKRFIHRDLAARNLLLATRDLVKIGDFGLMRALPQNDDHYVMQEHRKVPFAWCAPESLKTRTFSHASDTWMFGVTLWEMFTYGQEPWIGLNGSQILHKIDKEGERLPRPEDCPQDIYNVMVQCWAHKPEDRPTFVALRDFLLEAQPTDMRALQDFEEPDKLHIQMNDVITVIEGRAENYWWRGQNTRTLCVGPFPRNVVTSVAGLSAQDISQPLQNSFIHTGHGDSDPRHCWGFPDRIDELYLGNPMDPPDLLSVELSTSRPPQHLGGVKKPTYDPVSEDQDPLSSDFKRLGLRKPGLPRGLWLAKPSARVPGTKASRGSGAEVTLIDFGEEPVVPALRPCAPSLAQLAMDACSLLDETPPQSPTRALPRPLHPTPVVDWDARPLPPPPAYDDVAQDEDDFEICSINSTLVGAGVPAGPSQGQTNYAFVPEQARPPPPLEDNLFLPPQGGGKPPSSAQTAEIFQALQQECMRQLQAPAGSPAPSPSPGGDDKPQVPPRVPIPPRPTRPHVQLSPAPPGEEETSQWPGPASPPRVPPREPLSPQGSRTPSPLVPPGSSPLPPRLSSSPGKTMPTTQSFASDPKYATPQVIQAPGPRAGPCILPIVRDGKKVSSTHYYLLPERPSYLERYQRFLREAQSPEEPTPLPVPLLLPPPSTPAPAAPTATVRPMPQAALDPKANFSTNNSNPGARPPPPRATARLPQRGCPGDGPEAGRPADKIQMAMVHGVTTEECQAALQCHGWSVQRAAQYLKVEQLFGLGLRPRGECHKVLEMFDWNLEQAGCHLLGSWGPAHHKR
Chain of Cyclin-dependent kinase-like 1 (Homo sapiens) (Q00532 whole entry): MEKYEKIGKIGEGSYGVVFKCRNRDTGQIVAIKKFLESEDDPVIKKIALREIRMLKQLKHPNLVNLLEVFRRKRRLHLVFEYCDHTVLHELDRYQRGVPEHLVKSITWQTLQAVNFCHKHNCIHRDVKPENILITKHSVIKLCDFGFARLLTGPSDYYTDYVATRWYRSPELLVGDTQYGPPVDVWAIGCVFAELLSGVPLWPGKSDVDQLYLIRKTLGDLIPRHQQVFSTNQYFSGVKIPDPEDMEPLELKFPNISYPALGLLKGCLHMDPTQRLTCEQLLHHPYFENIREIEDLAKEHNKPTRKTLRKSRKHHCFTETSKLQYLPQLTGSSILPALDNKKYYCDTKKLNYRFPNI

Regarding `O=C(N[C@@H](C1CC1)C(F)(F)F)c1cc(-c2cnn3cc(-c4ccc(F)cc4)cnc23)cs1`, in [1], the inhibition (commonly the relative decrease from the control value, in per cent) amounted to 3%. Also, the fold change (FC) in [2] was 0.21.

Take `CNC(=O)c1ccccc1Oc1nc(Nc2cc(OC)c(OC)c(OC)c2)ncc1Br`: the inhibition in test [3] stood at 1%; in test [4], 5%. Also, the results for the fold change (FC) in test [5], in [6] and in test [7] were 0.22, 0 and 0.49, respectively.

For `CC(C)[C@H](NC(=O)c1cc(-c2cnn3cc(-c4ccc(OCCN5CCCCC5)cc4)cnc23)cs1)C(F)(F)F`, the inhibition in test [8] came to 0%; in [9], 1%; in test [10], 6%; in [11] it was 8%; in [12], 0%. Besides, the fold change (FC) in test [13] is 0.

Source of the values: ChEMBL document CHEMBL5653631, “A Potent and Selective ULK1 Inhibitor Suppresses Autophagy and Sensitizes Cancer Cells to Nutrient Stress” (iScience, 2018).
